These results are taken from article PMC3690702 (Nuclear medicine and biology, 2010).

One series concerns BCRP. The note with it: cited from earlier work.
Series [1] in a line: Stability testing in formulation solution for i.v. injection. It is filed as physicochemical. The settings on record: at least 2 h at room temperature; 0.9% aq. saline/ethanol/polyethylene glycol 300; HPLC system A.
Series [2] can be described thus: Small-animal PET imaging of [11C]-1 in wild-type and transporter knockout mice. It is filed as in vivo. The settings on record: for Brain AUC / Brain-blood ratio, 25 min / Brain concentration, 25 min: total radioactivity, mean±SD; for Brain AUC: 0-60 min; for Brain AUC / Brain concentration, 25 min: n=3; for AUC of brain TACs, fold higher compared to wild-type animals: p=0.0495. Summed up: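 Female mice, 25-30 g, three per genotype. Isoflurane 2.5% to induce, 1.5-2% by mask to maintain, warmed to about 38°C. About 0.1 mL radiotracer (28±16 MBq) into the lateral tail vein. Whole-brain PET TACs as %ID/g; AUC from zero to the last time point. Brain %ID/g at 25 min divided by whole-blood %ID/g from a separate group (one mouse per genotype) gives brain-blood ratio. Mean±SD; Mann-Whitney U versus wild-type.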

Series [3] is classed as in vivo, mice. The settings on record: for total plasma radioactivity recovered in SPE fraction 3 (MeOH) / percentage of unchanged [11C]-1 in mouse plasma / Blood concentration, 25 min: n=1; for percentage of unchanged [11C]-1 in mouse plasma: 25 min after tracer injection; for percentage of total brain radioactivity in the form of unchanged [11C]-1: brain tissue extract, HPLC system A; for Blood concentration, 25 min: total radioactivity; for mean brain-to-plasma ratio of unchanged [11C]-1, fold higher compared to wild-type animals: 25 min, p=0.0495; for Kp at 25 min: mouse, brain and plasma, intravenous, Brain-plasma ratio of unchanged [11C]-1, 25 min, mean±SD. Summed up:
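Female mice, 25-30 g, one per genotype, given radiotracer i.v. At 25 min: cardiac blood into heparin, spun 3,000×g, 5 min, 21°C, for plasma. Blood and plasma weighed, gamma-counted (cross-calibrated with PET), decay-corrected, %ID/g. Plasma spiked with unlabelled carrier, acidified, run through tC18 SPE (H2O wash, MeOH elution). H2O and MeOH fractions went to reversed-phase HPLC (pH 5.0, 35°C) and Aminex HPLC, UV 227 nm. Brain homogenised in saline, CH3CN-extracted, supernatant HPLC.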

A short description of series [4]: Stability testing in mouse plasma in vitro. It is filed as in vitro ADME. The note with it: 37°C, 30 min, SPE/HPLC. Summed up:
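Citrated mouse plasma (0.5 mL) mixed with 20 µL formulated radiotracer (about 40 MBq). Held 30 min at 37°C in a shaking water bath. Then C18 solid-phase extraction: acidified load, H2O wash, MeOH elution. Fractions analysed by radio-HPLC, reversed-phase column, CH3CN/MeOH/NH4OAc pH 5.0, UV 227 nm, to find the polar labelled species.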

The conditions of series [5]: rats; time course of a 1 h PET scan; cited from earlier work.
The mark [6] stands for this setting: Bcrp1(−/−) mice, 25 min after injection.
The mark [7] stands for this setting: Mdr1a/b(−/−) mice, 25 min after injection.
[8] abbreviates: wild-type mice, 25 min after injection.

Structures are written as SMILES. Read-outs that look alike come from different tables or passages of the source.

Consider `COC(=O)c1ccc(C(=O)Nc2ccc(CCN3CCc4cc(OC)c(OC)cc4C3)cc2)cc1NC(=O)c1ccc2ccccc2n1` [Compound 1, Methyl 4-((4-(2-(6,7-dimethoxy-1,2,3,4-tetrahydroisoquinolin-2-yl)ethyl)phenyl)amino-carbonyl)-2-(quinoline-2-carbonylamino)benzoate], for which the “selectivity for inhibition of BCRP over P-gp” value in the series with BCRP (in vitro transport assays) was “approximately 500 fold”. Also, the IC50 with BCRP (read-out: half-maximum inhibitory concentration (IC50), BCRP-mediated transport of mitoxantrone, topotecan-resistant MCF-7 breast cancer cells) was 60 nM.

Broadly, the Kp is tissue or fluid exposure divided by exposure in the circulation. With `COc1cc2c(cc1OC)CN(CCc1ccc(NC(=O)c3ccc(C(=O)O[11CH3])c(NC(=O)c4ccc5ccccc5n4)c3)cc1)CC2` [[^11C]-1, [^11C]Methyl 4-((4-(2-(6,7-dimethoxy-1,2,3,4-tetrahydroisoquinolin-2-yl)ethyl)phenyl)amino-carbonyl)-2-(quinoline-2-carbonylamino)benzoate], in series [1], the “stability in formulation solution for i.v. injection” value was determined as 100%. Moreover, the “Brain AUC” value in series [2] (Bcrp1(−/−) mice) is 3.1±0.2 h·%ID/g; in series [2] (Mdr1a/b(−/−) mice), 3.6±0.6^† h·%ID/g; in series [2] (Mdr1a/b(−/−)Bcrp1(−/−) mice) it was 5.1±0.9^† h·%ID/g; in series [2] (wild-type mice), 2.8±0.2 h·%ID/g. Besides, the “Brain-blood ratio, 25 min” value in series [2] (Bcrp1(−/−) mice) is given as 1.6±0.1; in series [2] (Mdr1a/b(−/−) mice), 1.7±0.3; in series [2] (Mdr1a/b(−/−)Bcrp1(−/−) mice), 3.2±0.6; in series [2] (wild-type mice), 1.5±0.1. Further, the “Brain concentration, 25 min” value in series [2] (Bcrp1(−/−) mice) is given as 3.5±0.2 %ID/g; in series [2] (Mdr1a/b(−/−) mice) it was 4.2±0.8 %ID/g; in series [2] (Mdr1a/b(−/−)Bcrp1(−/−) mice), 5.8±1.2 %ID/g; in series [2] (wild-type mice), 3.2±0.2 %ID/g. For the same compound, the results for the “AUC of brain TACs, fold higher compared to wild-type animals” value in series [2] (Mdr1a/b(−/−) mice) and in series [2] (triple knockout (Mdr1a/b(−/−)Bcrp1(−/−)) mice) were 1.3 fold and 1.8 fold, respectively. The “total plasma radioactivity recovered in SPE fraction 3 (MeOH)” value in series [3] (setting [6]) was determined as 19%; in series [3] (setting [7]) it was 28%; in series [3] (Mdr1a/b(−/−)Bcrp1(−/−) mice, 25 min after injection) it was 18%; in series [3] (setting [8]), 25%. Besides, the “percentage of unchanged [11C]-1 in mouse plasma” value in series [3] (Bcrp1(−/−) mice) amounted to 14%; in series [3] (Mdr1a/b(−/−) mice), 17%; in series [3] (Mdr1a/b(−/−)Bcrp1(−/−) mice) it was 11%; in series [3] (wild-type mice) it was 13%. For the same compound, the “percentage of total brain radioactivity in the form of unchanged [11C]-1” value in series [3] (setting [6]) is 25%; in series [3] (setting [7]), 62%; in series [3] (setting [8]), 12%. Also, the “Blood concentration, 25 min” value amounted to 2.3 %ID/g in series [3] (Bcrp1(−/−) mice), 2.5 %ID/g in series [3] (Mdr1a/b(−/−) mice), 1.8 %ID/g in series [3] (Mdr1a/b(−/−)Bcrp1(−/−) mice) and 2.1 %ID/g in series [3] (wild-type mice). In addition, the “mean brain-to-plasma ratio of unchanged [11C]-1, fold higher compared to wild-type animals” value in series [3] (Mdr1a/b(−/−) mice) turned out to be 4.8 fold; in series [3] (Mdr1a/b(−/−)Bcrp1(−/−) mice), 10.3 fold. Also, the “total plasma radioactivity in the form of unchanged parent” value in series [3] (mouse plasma extracts, 25 min after injection, range over the 4 mouse types) is 11-17%. Besides, the concentration ratio (Kp) at 25 min in series [3] (Bcrp1(−/−) mice) was 2.1 ± 0.1; in series [3] (Mdr1a/b(−/−) mice) it was 8.6 ± 1.6; in series [3] (Mdr1a/b(−/−)Bcrp1(−/−) mice) it was 18.3 ± 3.7; in series [3] (wild-type mice), 1.8 ± 0.1. Further, the “total radioactivity degraded to an unidentified polar radiolabelled species” value in series [4] was greater than 98%.

In the case of `COc1cc2c(cc1OC)CN(CCc1ccc(NC(=O)c3cc(OC)c(OC)cc3NC(=O)c3cnc4ccccc4c3)cc1)CC2` [tariquidar], the metabolism in vivo result in series [5] is on record as “hardly metabolized”.
